Among all 2,500 compounds or so, about 1,200 (48%) were called active. The set was probably picked from earlier hits. This is one part of the list. Values without a mark were called inactive.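 Rule for the calls: active = mean activation above the low control average plus 3 SD, as set in the primary screen (cut at about 12% in these data); inactive = the rest.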

The target in the assay is Troponin I, cardiac muscle (Homo sapiens) + Troponin T, cardiac muscle (Homo sapiens) + Troponin C, slow skeletal and cardiac muscles (Homo sapiens) (UniProt P19429+P45379+P63316). In words: calcium sensitizers of cardiac thin filaments – biochemical, IANBD-TnC fluorescence, triplicate, confirmation (AID 504383).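 Note: 0% = DMSO at 0.472 mM calcium and 100% = DMSO at 2.9 mM calcium.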 The note with it: IANBD-labeled cardiac RTF, Ca2+ sensitivity fluorescence; at 7.2 µM; hits give high values; scaled from EC20 to saturating calcium; tested at EC20 calcium, 0.472 mM. In short, it runs like this: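 System: Labelled thin filament complex | Technique: Filament fluorescence intensity | Benchmarks: Low control EC20 calcium, high control EC100 calcium | Timing: 15 min at 25 °C | Compound dosing: One dose, 7.2 µM nominal | Probe or stimulus: Ca2+ 0.472 mM, EC20 level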
`O=C1/C(=C/c2ccc(N3CCCC3)cc2)NC(=S)N1C1CC1`: the activation was 1.84%.

For the compound `O=c1oc2c(O)cccc2cc1-c1nc2ccccc2[nH]1`, the activation is 8.93%.

As to `CN(C)NC(=S)Nc1ccc(S(=O)(=O)N2CCCCC2)cc1`, the activation is 19.8% (active).

In the case of `Cc1n[nH]c(C)c1N1C(=O)c2cccc3c(N4CCCCCC4)ccc(c23)C1=O`, the activation was 5.61%.

Take `COc1ccc(OC)c(-n2nnnc2SCC(=O)NCCc2ccccc2)c1`: the activation is 12.5% (active).

As to `CC(C)NC(=O)/C(C#N)=C\c1ccc(N(C)C)o1`, the activation was 215% (active).

Turning to `CC1(C)CC2(CCCN(C(=S)Nc3ccccc3)C2)CCO1` (stereo not drawn), the activation was 17.2% (active).

Consider `O=C(CNC(=O)C12CC3CC(CC(C3)C1)C2)OCC(=O)N1CCCCC1`, for which the activation was 11.6%.

On to `COC(=O)c1ccc(OC)c(OC2CCCC2)c1`, for which the activation is 6.45%.

Turning to `CCOC(=O)C1(Cc2cccc(OC)c2)CCN(Cc2ccon2)CC1`, the activation was 12.7% (active).

Consider `CCOCCCNC(=S)NCCCNc1nc2c(C)cc(C)cc2cc1C#N`, for which the activation is 7.25%.

`COc1ccc(CNc2oc(COc3ccccc3)nc2C#N)cc1`: the activation was 62.4% (active).

As to `N#C/C(=C/c1ccc(N2CCCCCC2)o1)c1cccc(F)c1`, the activation is 99.3% (active).

With `CN(C)c1ccc(/C=C/C(=O)c2c(O)c3ccccc3oc2=O)cc1`, the activation is 12.3% (active).

On to `O=C(N1CCOCC1)N1CCN(c2ccc(F)cc2)CC1`, for which the activation is 2.34%.

Consider `Nc1ccc2nc3c(=O)n(C4CCCCC4)c(=O)[nH]c3nc2c1`, for which the activation is 16.6% (active).

For `COCCn1c(C)cc(C(=O)COC(=O)c2ccc(Cl)c(S(N)(=O)=O)c2)c1C`, the activation is 13% (active).

As to `Fc1ccc(OCc2nnc(SCCN3CCOCC3)o2)cc1`, the activation is 4.25%.

`CCOC(=O)C1C(=O)NC(SCC(N)=O)=C(C#N)C1c1ccccc1OCC` (stereo not drawn): the activation was 2.57%.

For `Cc1ccc(NS(=O)(=O)c2ccc(C(=O)N3CCN(c4ncccn4)CC3)cc2)cc1`, the activation was 3.55%.

Take `COc1ccc(C(=O)/C=C/c2cn(CC(O)CN3CCN(C)CC3)c3ccccc23)cc1OC` (stereo not drawn): the activation is 133% (active).

In the case of `COC(=O)c1c(-c2ccc(OC)c(OC)c2)csc1N`, the activation was 13% (active).

In the case of `CCc1ccc(NC(=O)C2CCN(S(=O)(=O)c3ccc4[nH]c(=O)ccc4c3)CC2)cc1`, the activation is 12.1% (active).

On to `CC(Sc1nc2ncc(Cl)cc2[nH]1)C(=O)Nc1ccc(C(N)=O)cc1` (stereo not drawn), for which the activation was 1.26%.

As for `CCOc1ccc(CCNC(=O)c2ccc(CNS(=O)(=O)c3ccccc3)cc2)cc1OCC`, the activation is 4.87%.

Turning to `O=C(N/C(=C/c1cn(-c2ccccc2)nc1-c1ccccc1)C(=O)N1CCOCC1)c1ccc(Cl)cc1Cl`, the activation was 12.7% (active).

Take `COc1cccc(/C=N/Nc2nnc3c(n2)[nH]c2ccccc23)c1OC`: the activation was 13.1% (active).

Turning to `CCCN1C(=O)c2ccccc2NC1c1ccc(O)c(OCC)c1` (stereo not drawn), the activation is 14.5% (active).

For the compound `COC(=O)CCc1c(C)c(C(=O)c2cc(F)c(F)c(F)c2F)c2ccccn12`, the activation is -2.54%.

As for `COCCCN(C(=O)c1cccnc1SC)c1c(N)n(Cc2ccccc2)c(=O)[nH]c1=O`, the activation was 48.1% (active).

With `O=C1S/C(=C\c2ccc(N3CCOCC3)o2)C(=O)N1Cc1c(F)cccc1Cl`, the activation was 788% (active).

Consider `CN1C(=CC=C2C=C(I)C(=O)C(I)=C2)C(C)(C)c2ccccc21`, for which the activation was 4.78%.

`CCOC(=O)[C@H]1[C@H]2COc3ccccc3[C@@H]2N2C(=O)CN(Cc3ccc(C)cc3)C(=O)[C@@]12C`: the activation is 8.95%.

Turning to `O=C(N1CCOCC1)N1CCC(n2nnc3ccccc32)CC1`, the activation is 5.64%.

Take `CCOCCCNS(=O)(=O)c1ccc(NC(=O)c2ccc(OC)c([N+](=O)[O-])c2)cc1`: the activation was 9.02%.

For the compound `Oc1ccc2nnc3c(Br)cnn3c2c1`, the activation is 7.23%.

With `COc1ccccc1C(=O)NN(C)C1=NS(=O)(=O)c2ccccc21`, the activation was 7.92%.

In the case of `Cc1ccc2c(CN3CCCc4ccccc43)cc(=O)oc2c1C`, the activation was -0.53%.

Consider `COc1ccc(C(Nc2ccc(S(=O)(=O)NCC3CCCO3)cc2)C(=O)NC(C)(C)C)cc1OC` (stereo not drawn), for which the activation was 9.44%.

As to `CCOC(=O)c1ccc(-c2c(-c3ccc4c(c3)OCO4)noc2C)cc1F`, the activation was 12% (active).

Regarding `Cn1cccc1/C=C1\SC(=S)N(NC(=O)c2ccccc2)C1=O`, the activation was 54.2% (active).

For the compound `CCN1CCN(c2c(/C=C3\SC(=S)N(Cc4ccco4)C3=O)c(C)c(C#N)c(=O)n2C)CC1`, the activation is 4.2%.

Turning to `CCCN1C(=O)S/C(=C/c2ccc(N3CCOCC3)o2)C1=O`, the activation is 94.3% (active).

Turning to `O=C(c1ccccc1Nc1ccc(SC(F)F)cc1)N1CCCCC1`, the activation is 5.45%.

Turning to `CCOC(=O)/C(=C\c1c[nH]c2ccccc12)NC(C)=O`, the activation is 31.7% (active).

Turning to `CSc1ccc(C2C(C(=O)c3ccco3)=C(O)C(=O)N2c2nnc(SC)s2)cc1` (stereo not drawn), the activation was 29.2% (active).

Regarding `COC(=O)CCCCCN1C(=O)/C(=C\c2ccncc2)SC1=S`, the activation was 4.31%.

In the case of `Cc1nnc(N/N=C/c2ccc(O)c([N+](=O)[O-])c2)[nH]c1=O`, the activation was 35.2% (active).

With `Fc1ccc(CN2CC[C@H]3C=CCc4cccc(c43)C2)cc1`, the activation is 144% (active).

On to `COC(=O)c1ccc(S(=O)(=O)N2CCC(O)CC2)n1C`, for which the activation was 30.3% (active).

Regarding `Cc1ccc(NC(=O)Nc2ccc(F)cc2)cc1Cl`, the activation is 20.6% (active).

As for `COc1ccc(CCNC(=O)c2ccccc2OCc2c(C)noc2C)cc1`, the activation is 7.09%.

In the case of `CCOc1ccccc1C(=O)NN1C(=O)CCC1=O`, the activation is 23.7% (active).

Take `Cn1c(NC(=O)C[n+]2cc(-c3ccc(Cl)cc3)n3c2CCC3)cc(=O)n(C)c1=O`: the activation was 5.8%.

Regarding `COc1ccc(Cl)cc1NC(=O)CN(C)C(=O)COc1ccccc1F`, the activation was 4.03%.

With `COCCn1c(=O)c2ccccc2c2ccccc2c1=O`, the activation was 89% (active).

`CN(C)c1ccc(/C=C2\N=C(C(C)(C)C)OC2=O)cc1`: the activation was 7.46%.

For `O=C(O)CCNc1cc(N2CCN(C(=O)c3ccco3)CC2)c2noc3c2c1C(=O)c1ccccc1-3`, the activation is 3.54%.

Regarding `O=C(c1cc(-c2cccs2)nn1-c1ccccc1)N1CCN(S(=O)(=O)c2ccccc2)CC1`, the activation was 3.27%.

Turning to `CSCCC(NC(=O)c1ccccc1Cl)C(=O)N1CCC1` (stereo not drawn), the activation is 3.34%.

`Cc1ccc(C(=O)COC(=O)C2CCC2)cc1`: the activation was 9.89%.

Regarding `COC(=O)[C@@]1(Cc2ccc(OC)cc2)[C@@H]2C(=CC(=O)[C@H]2CC(=O)C(=O)N2CCCC2)CN1C(=O)c1ccccc1`, the activation is 36% (active).

On to `CN1CC=C2C(C#N)=C(N)C(C#N)(C#N)C(CCc3ccccc3)C2C1` (stereo not drawn), for which the activation is 46% (active).

With `Cc1ccc(C)c(NC(=O)COC(=O)Cc2ccsc2)c1`, the activation is 12.3% (active).

`O=c1cc(-c2ccccc2)oc2ccc(Br)cc12`: the activation was 6.06%.

Regarding `C=CCn1c(=O)[nH]c2nc3cc(N=CN(C)C)c(C)cc3nc2c1=O`, the activation is 69.7% (active).

Turning to `O=C(O)[C@@H]1[C@H]2C[C@H]3c4[nH]c5ccccc5c4CCN3C[C@@H]2CC[C@@H]1O`, the activation was 1.98%.

As to `CCOC(=O)c1ccccc1-n1nnnc1C`, the activation is 1.99%.

`Cc1cc(=O)oc2c3c(cc(OCC(=O)NCc4ccccn4)c12)OC(C)(C)CC3`: the activation was 2.15%.

`CCOCCn1c(CN2CCN(CC)CC2)nc2c1c(=O)n(C)c(=O)n2C`: the activation was 66% (active).

Turning to `Brc1ccc(-c2cnnc(N3CCCC3)n2)cc1`, the activation was 184% (active).

Consider `CCOC(=O)C(C(=O)Nc1cccc(C)n1)C1CCCCC1` (stereo not drawn), for which the activation was 7.01%.

As for `CC(=O)N(C(C)=O)N1C(=O)c2cccc3c(N4CCOCC4)ccc(c23)C1=O`, the activation is 10.5%.

`COc1cccc2c1C(=O)c1c(O)c3c(c(O)c1C2=O)C[C@](O)(C(C)=O)C[C@H]3O[C@@H]1C[C@@H](N)[C@@H](O)[C@@H](C)O1`: the activation is 4.79%.

In the case of `CC[N+](C)(C)c1cccc(O)c1`, the activation is 3.39%.

On to `CN(C)c1ccc(/C=C2\SC(=O)N(CCc3nnc(N)s3)C2=O)cc1`, for which the activation is 5.55%.

Regarding `CN(C)c1ccc(/C=C/C(=O)c2ccccc2O)cc1`, the activation is 6.07%.

With `O=C1/C(=C/c2cccs2)N=C(c2cccs2)N1Nc1ccccc1`, the activation was 18.7% (active).

With `Cc1cc(C)n(-c2ccc([N+](=O)[O-])cc2-c2nn[nH]n2)n1`, the activation is 7.13%.

For `CS/C(=N\S(=O)(=O)c1cccs1)Nc1cccc(Cl)c1C`, the activation is 61.5% (active).

Take `Cc1ccc(Cl)c2c(N=Nc3ccccc3)c(O)[nH]c12`: the activation was 14.7% (active).

Consider `CCN(CC)c1ccc2c(Cl)c(Br)c(=O)oc2c1`, for which the activation is 8.56%.

Consider `CN(C)/C=C1\SC(=S)N(c2ccc(Br)cc2)C1=O`, for which the activation is 75.9% (active).

Regarding `Cc1c(/C=N/O)c2ccccn2c1C=O`, the activation is 8.72%.

Turning to `CCN1CCN(C2=CC3=CC(=C(C#N)C#N)CCC3CC2)CC1` (stereo not drawn), the activation is 0.71%.

In the case of `COc1ccccc1N1CCN(C(=O)c2ccc(Cn3c(=O)[nH]c4ccsc4c3=O)cc2)CC1`, the activation was 125% (active).

For `C=CCn1c(C)c(C(C)=O)c(N2CCN(c3ccccc3)CC2)nc1=S`, the activation is 74.9% (active).

As to `O=C(c1cn(-c2ccccc2)nc1-c1ccc(Br)cc1)N1CCOCC1`, the activation is 16.9% (active).

Consider `C=CCN1C(=O)/C(=C/c2ccc(O)c(OC)c2)S/C1=N/c1nccs1`, for which the activation is 5.76%.

Consider `COc1ccc(N2C(N)=NC(N)=NC2(C)C)cc1`, for which the activation was 1.33%.

For `COc1ccc(N(C)S(=O)(=O)c2ccc(Cl)c(C(=O)NCCc3ccc(Cl)cc3)c2)cc1`, the activation was 89% (active).

Turning to `O=C(CCC1CCCN(C(=O)c2ccncc2)C1)NCc1ccc(F)c(F)c1` (stereo not drawn), the activation is 3.6%.

Take `Cc1ccc(-n2c(C)n[nH]c2=S)cc1`: the activation is 6.67%.
